Measured values as given in ChEMBL document CHEMBL1147747, “HIV integrase inhibitors with nucleobase scaffolds: discovery of a highly potent anti-HIV agent” (J Med Chem, 2006).
Calls of active or inactive are those of the source. The rule behind the calls is not given here.

How the values were obtained:
[1] = in vitro; conditions: PBMC infected with HIV-1 TEKI
[2] = test system: PBMC; assay: Antiviral activity against HIV1 TEKI replication in PBMC at 200 uM; type: functional, cell-based; conditions: Homo sapiens
Method in brief: (§1)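 PBMC cell-based microtiter anti-HIV assay against clinical isolate HIV-1 TEKI (NSI phenotype) or HIV-1 NL4-3 (SI phenotype). Test materials were run in triplicate as serial ½log10 dilutions, six to nine concentrations, from a stated high concentration (200 μM or 1 μM). IC50 and IC90 were determined, with cell viability measured in parallel. AZT was the MOI-sensitive positive control.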

[3] = test system: HeLa; assay: Cytotoxicity against HeLa-CD4-LTR-beta-gal cells at 200 uM; type: functional, cell-based; conditions: Homo sapiens
Method in brief: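 Cytotoxicity was measured in HeLa-CD4-LTR-β-gal cells within the MAGI-X4 assay. Up to 200 μM was tested, in triplicate, as serial ½log10 dilutions.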

[4] = in vitro; conditions: PBMC infected with HIV-1 NL4-3
[5] = test system: HeLa; assay: Anti HIV activity against HIV1 NL4-3 in HeLa-CD4-LTR-beta-gal cells in MAGI-X4 assay; type: functional, cell-based
Method in brief: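 MAGI-X4 assay in HeLa-CD4-LTR-β-gal cells infected with HIV-1 NL4-3. Detects blocks in replication up to and including Tat transactivation of the LTR. Triplicate determinations over serial ½log10 dilutions (six to nine concentrations). AZT served as positive control.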

[6] = molecular target: T1, Human immunodeficiency virus type 1 integrase (Human immunodeficiency virus 1, UniProt Q7ZJM1); assay: Inhibition of strand transfer step of wt HIV1 integrase
[7] = test system: PBMC; assay: Antiviral activity against HIV1 NL4-3 replication in PBMC at 200 uM; type: functional, cell-based; conditions: Homo sapiens, NL4-3, PBMC
Method in brief: as §1

[8] = molecular target: T1, Human immunodeficiency virus type 1 integrase; assay: Inhibition of 3' processing step of wt HIV1 integrase
[9] = Therapeutic index (TI=CC50/IC50) in HIV1 TEKI at 1 uM; type: cell-based; conditions: PBMC infected with HIV-1 TEKI; read-out: Ratio CC50/IC50
Method in brief: (§2)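 Therapeutic index was calculated as CC50/IC50 from the PBMC assay, using HIV-1 NL4-3 or HIV-1 TEKI. Cell viability gave CC50, and antiviral readout gave IC50. Triplicate serial ½log10 dilutions were used, with a high test concentration of 200 μM or 1 μM.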

[10] = test system: PBMC; assay: Antiviral activity against HIV1 NL4-3 replication in PBMC at 1 uM; type: functional, cell-based; conditions: Homo sapiens, NL4-3, PBMC
Method in brief: as §1

[11] = Therapeutic index (TI=CC50/IC50) in HIV1 NL4-3 at uM; type: cell-based; conditions: PBMC infected with HIV-1 NL4-3; read-out: Ratio CC50/IC50
Method in brief: as §2

[12] = test system: PBMC; assay: Antiviral activity against HIV1 TEKI replication in PBMC at 1 uM; type: functional, cell-based; conditions: Homo sapiens
Method in brief: as §1

T1 sequence (Q7ZJM1 whole entry): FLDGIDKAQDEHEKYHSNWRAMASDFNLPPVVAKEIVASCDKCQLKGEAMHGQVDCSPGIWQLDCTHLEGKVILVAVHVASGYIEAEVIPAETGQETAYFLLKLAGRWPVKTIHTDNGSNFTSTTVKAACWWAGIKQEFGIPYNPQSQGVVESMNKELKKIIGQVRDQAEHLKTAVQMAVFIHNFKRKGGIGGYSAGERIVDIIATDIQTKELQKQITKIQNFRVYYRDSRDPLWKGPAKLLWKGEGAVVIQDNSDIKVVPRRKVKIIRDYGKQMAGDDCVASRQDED

With `O=C(O)C(=O)/C=C(\O)c1cn(Cc2ccccc2)c(=O)n(Cc2ccccc2)c1=O` as the compound, how does the selectivity ratio at 200 µM [1] read?
The selectivity ratio at 200 µM was over 4000.

What about the CC50 [2] of the same compound?
Its CC50 is over 200000 nM.

What about the CC90 [2] of the same compound?
The CC90 was over 200000 nM.

And the IC50 [2]?
Its IC50 is 50 nM.

And the IC90 [2]?
The IC90 was 3910 nM.

And the Activity [3]?
The Activity was “inactive”.

What about the selectivity ratio at 200 µM [4] of the same compound?
The selectivity ratio at 200 µM was over 10000.

What about the Activity [5] of the same compound?
Its Activity is “Active”.

What about the IC50 [6] of the same compound?
Its IC50 is 200 nM.

And the CC50 [7]?
The CC50 was over 200000 nM.

What about the CC90 [7] of the same compound?
The CC90 was over 200000 nM.

And the IC50 [7]?
The IC50 was under 20 nM.

What about the IC90 [7] of the same compound?
The IC90 was 1540 nM.

And the IC50 [8]?
Its IC50 is 3700 nM.

With `O=C(O)C(=O)/C=C(\O)c1cn(Cc2ccccc2F)c(=O)n(Cc2ccccc2F)c1=O` as the compound, how does the IC50 [6] read?
Its IC50 is under 600 nM.

And the IC50 [8]?
The IC50 was 4100 nM.

Which selectivity ratio [9] does the source give for `Cc1cn([C@H]2C[C@H](N=[N+]=[N-])[C@@H](CO)O2)c(=O)[nH]c1=O` [ZIDOVUDINE] here?
Its selectivity ratio is over 7140.

What about the CC50 [10] of the same compound?
The CC50 was over 1000 nM.

And the IC50 [10]?
The IC50 was 0.18 nM.

And the Activity [5]?
Its Activity is “Active”.

And the selectivity ratio [11]?
The selectivity ratio was over 5560.

What about the CC50 [12] of the same compound?
The CC50 was over 1000 nM.

And the IC50 [12]?
The IC50 was 0.14 nM.

What does the source list for `O=C(O)C(=O)/C=C(\O)c1cn(Cc2ccc(F)cc2)c(=O)n(Cc2ccc(F)cc2)c1=O`?
IC50 [6]: < 700 nM; IC50 [8]: 3900 nM

Which IC50 [6] does the source give for `O=C(O)C(=O)/C=C(\O)c1cn(Cc2ccccc2)c(=O)[nH]c1=O` here?
The IC50 was 500 nM.

And the IC50 [8]?
Its IC50 is 10000 nM.

Which Activity [5] does the source give for `CC(C)(C)NC(=O)[C@@H]1C[C@@H]2CCCC[C@@H]2CN1C[C@@H](O)[C@H](Cc1ccccc1)NC(=O)[C@H](CC(N)=O)NC(=O)c1ccc2ccccc2n1` here?
Its Activity is “inactive”.
